Structures are written as SMILES. Active and inactive are the calls of the source. The rule behind the calls is not given here.

Broadly, the EC50 is the midpoint of the concentration-response curve.

One series relates to HEK-293T. Nature of the series: Cytotoxicity against human HEK293T cells after 72 hrs by alamar blue assay. It is filed as cell-based.
Settings: not given
`OCCCCCCCCCCCCCc1ccc[n+](CCCCCCCCCCCCCc2ccc[n+](CCCCCCCCCCCCCc3cccnc3)c2)c1`: the EC50 turned out to be 16000 nM.
In turn, `OCCCCCCCCCCCCCc1ccc[n+](CCCCCCCCCCCCCc2cccnc2)c1` displayed an EC50 of 25000 nM.
On the same count and under the same terms, the value for `CCCC[n+]1cccc(CCCCCCCCCCCCCO)c1` was 48000 nM.
Compound `c1cc2c[n+](c1)CCCCCCCCCCCCCc1ccc[n+](c1)CCCCCCCCCCCCCc1ccc[n+](c1)CCCCCCCCCCCCC2` [VISCOSAMINE] showed an EC50 of 26000 nM.

Another series relates to Trypanosoma brucei brucei. The series is described as follows: Antitrypanosomal activity against bloodstream form of Trypanosoma brucei brucei s427 assessed as DNA fragmentation at 0.3 to 1 uM up to 48 hrs by flow cytometry.
Settings: not given
The series is classed as functional, organism-based. A digest of the protocol:
(§1)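 Bloodstream-form T. brucei cultures were exposed to compound for up to 48 h, with duplicate samples taken at 24 and 48 h. Lysis sample: PI added directly for 10 min. DNA-content sample: fixed in 70% methanol or permeabilized with digitonin, RNase-treated, then PI-stained. 10000 cells were counted per panel by flow cytometry, and the experiment was run three times.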
On the technique in general: A flow cytometer gives signals particle by particle.
As for `CCCC[n+]1cccc(CCCCCCCCCCCCCO)c1`, the outcome was inactive.

The subject of a further series is Trypanosoma brucei brucei. The series is described as follows: Antitrypanosomal activity against bloodstream form of Trypanosoma brucei brucei 427 (BS221) assessed as increased propidium iodide uptake at >/=100 times EC50 after 8 hrs by real-time cell lysis assay. The series is classed as functional, organism-based.
Settings: not given
A digest of the protocol:
(§2)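 Real-time lysis assay with bloodstream-form T. brucei: propidium iodide in the medium fluoresces only on binding DNA/RNA in membrane-compromised cells. Fluorescence was followed for up to 8 h across a range of concentrations. The read-out was the time to reach 80% lysis versus concentration.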
`CCCC[n+]1cccc(CCCCCCCCCCCCCO)c1`: the result was Active.

Another series has as its system Trypanosoma brucei brucei. The series is described as follows: Antitrypanosomal activity against digitonin permeabilized bloodstream form of Trypanosoma brucei brucei s427 assessed as DNA fragmentation at 0.3 to 1 uM up to 48 hrs by flow cytometry.
Settings: not given
It is filed as functional, organism-based. Summed up:
as §1
In the case of `CCCC[n+]1cccc(CCCCCCCCCCCCCO)c1`, the result was inactive.

The next series relates to Trypanosoma brucei brucei. Nature of the series: Antitrypanosomal activity against digitonin permeabilized bloodstream form of Trypanosoma brucei brucei s427 assessed as increase in propidium iodide uptake at 0.3 to 1 uM up to 48 hrs by flow cytometry. The series is classed as functional, organism-based.
Settings: not given
Summed up:
as §1
Take `CCCC[n+]1cccc(CCCCCCCCCCCCCO)c1`: the result was inactive.

Tested on in another series: not listed separately
The series is described as follows: Selectivity ratio of EC50 for human HEK293 cells to EC50 for Plasmodium falciparum 3D7. It is filed as ADME, cell-based. As to conditions: read-out: Ratio EC50.
In the case of `OCCCCCCCCCCCCCc1ccc[n+](CCCCCCCCCCCCCc2ccc[n+](CCCCCCCCCCCCCc3cccnc3)c2)c1`, the selectivity ratio is 237.
Same read-out and setting: with `c1cc2c[n+](c1)CCCCCCCCCCCCCc1ccc[n+](c1)CCCCCCCCCCCCCc1ccc[n+](c1)CCCCCCCCCCCCC2` [VISCOSAMINE] the figure was 493.

In a further series the test system is Trypanosoma brucei brucei. The series is described as follows: Antitrypanosomal activity against TbAt1-deficient bloodstraem form Trypanosoma brucei brucei B48 after 72 hrs by alamar blue assay. The series is classed as functional, organism-based. To be noted: B48, 72 h.
`OCCCCCCCCCCCCCc1ccc[n+](CCCCCCCCCCCCCc2ccc[n+](CCCCCCCCCCCCCc3cccnc3)c2)c1` yielded an EC50 of 250 nM.
Still for that read-out and setting: with `OCCCCCCCCCCCCCc1ccc[n+](CCCCCCCCCCCCCc2cccnc2)c1` the figure was 300 nM; with `CCCC[n+]1cccc(CCCCCCCCCCCCCO)c1`, 200 nM; with `c1cc2c[n+](c1)CCCCCCCCCCCCCc1ccc[n+](c1)CCCCCCCCCCCCCc1ccc[n+](c1)CCCCCCCCCCCCC2` [VISCOSAMINE], 280 nM.

The next series deals with Trypanosoma brucei brucei. Nature of the series: Antitrypanosomal activity against bloodstream form of Trypanosoma brucei brucei 427 (BS221) after 72 hrs by alamar blue assay. It is filed as functional, organism-based.
Settings: not given
Compound `OCCCCCCCCCCCCCc1ccc[n+](CCCCCCCCCCCCCc2ccc[n+](CCCCCCCCCCCCCc3cccnc3)c2)c1` displayed an EC50 of 220 nM.
`OCCCCCCCCCCCCCc1ccc[n+](CCCCCCCCCCCCCc2cccnc2)c1`: the midpoint of the response, the EC50, lay at 400 nM.
Same read-out and setting: the value for `CCCC[n+]1cccc(CCCCCCCCCCCCCO)c1` was 160 nM; that for `c1cc2c[n+](c1)CCCCCCCCCCCCCc1ccc[n+](c1)CCCCCCCCCCCCCc1ccc[n+](c1)CCCCCCCCCCCCC2` [VISCOSAMINE] was 410 nM.

In a further series the test system is Trypanosoma brucei brucei. The series is described as follows: Antitrypanosomal activity against bloodstream form of Trypanosoma brucei brucei 427 (BS221) assessed as increased propidium iodide uptake at 780 nM after 3 hrs by real-time cell lysis assay. The series is classed as functional, organism-based.
Settings: not given
A digest of the protocol: as §2
With `OCCCCCCCCCCCCCc1ccc[n+](CCCCCCCCCCCCCc2cccnc2)c1`, the outcome was Active.

Tested on in another series: not listed separately
Nature of the series: Selectivity ratio of EC50 for human HEK293 cells to EC50 for Leishmania major Friedlin. The series is classed as ADME, cell-based. As to conditions: read-out: Ratio EC50.
For `CCCC[n+]1cccc(CCCCCCCCCCCCCO)c1`, the selectivity ratio turned out to be 145.

Another series relates to Leishmania mexicana. The series is described as follows: Antileishmanial activity against amastigotes of Leishmania mexicana MNYC/BZ/62/M379 after 72 hrs by alamar blue assay. The series is classed as functional, organism-based. To be noted: MNYC/BZ/62/M379, 72 h. (In general: Alamar Blue is a resazurin reagent that responds to reducing activity.)
Compound `OCCCCCCCCCCCCCc1ccc[n+](CCCCCCCCCCCCCc2ccc[n+](CCCCCCCCCCCCCc3cccnc3)c2)c1` displayed an EC50 of 190 nM.
The same measure, in the same setting: with `OCCCCCCCCCCCCCc1ccc[n+](CCCCCCCCCCCCCc2cccnc2)c1` the figure was 340 nM.
Take `CCCC[n+]1cccc(CCCCCCCCCCCCCO)c1`: a half-maximal effect (EC50) was put at 1700 nM.
Still for that read-out and setting: the value for `c1cc2c[n+](c1)CCCCCCCCCCCCCc1ccc[n+](c1)CCCCCCCCCCCCCc1ccc[n+](c1)CCCCCCCCCCCCC2` [VISCOSAMINE] was 810 nM.

Another series concerns Trypanosoma brucei brucei. The series is described as follows: Antitrypanosomal activity against TbAt1-deficient bloodstraem form of Trypanosoma brucei brucei 427 (BS221) after 72 hrs by alamar blue assay. The series is classed as functional, organism-based.
Settings: not given
`OCCCCCCCCCCCCCc1ccc[n+](CCCCCCCCCCCCCc2ccc[n+](CCCCCCCCCCCCCc3cccnc3)c2)c1`: the EC50 came to 270 nM.
`OCCCCCCCCCCCCCc1ccc[n+](CCCCCCCCCCCCCc2cccnc2)c1` showed an EC50 of 620 nM.
`CCCC[n+]1cccc(CCCCCCCCCCCCCO)c1` showed an EC50 of 260 nM.
In turn, `c1cc2c[n+](c1)CCCCCCCCCCCCCc1ccc[n+](c1)CCCCCCCCCCCCCc1ccc[n+](c1)CCCCCCCCCCCCC2` [VISCOSAMINE] displayed a half-maximal effective concentration (EC50) of 490 nM.

Tested on in the next series: not listed separately
Nature of the series: Selectivity ratio of EC50 for human HEK293 cells to EC50 for TbAt1-deficient bloodstraem form of Trypanosoma brucei brucei 427 (BS221). It is filed as ADME, cell-based. As to conditions: read-out: Ratio EC50.
As to `CCCC[n+]1cccc(CCCCCCCCCCCCCO)c1`, the selectivity ratio came to 299.

A further series deals with Leishmania major. Nature of the series: Antileishmanial activity against promastigotes of Leishmania major Friedlin after 72 hrs by alamar blue assay. The series is classed as functional, organism-based.
Settings: not given
As to `OCCCCCCCCCCCCCc1ccc[n+](CCCCCCCCCCCCCc2ccc[n+](CCCCCCCCCCCCCc3cccnc3)c2)c1`, the EC50 was determined as 850 nM.
Compound `OCCCCCCCCCCCCCc1ccc[n+](CCCCCCCCCCCCCc2cccnc2)c1` showed an EC50 of 1600 nM.
On to `CCCC[n+]1cccc(CCCCCCCCCCCCCO)c1`, for which the response was half-maximal at 330 nM (EC50).
In turn, `c1cc2c[n+](c1)CCCCCCCCCCCCCc1ccc[n+](c1)CCCCCCCCCCCCCc1ccc[n+](c1)CCCCCCCCCCCCC2` [VISCOSAMINE] gave an EC50 of 720 nM.

Another series has as its system Trypanosoma brucei brucei. The series is described as follows: Antitrypanosomal activity against bloodstream form of Trypanosoma brucei brucei 427 (BS221) assessed as increased propidium iodide uptake at 50 to 100 uM after 30 mins by real-time cell lysis assay. It is filed as functional, organism-based.
Settings: not given
A digest of the protocol:
as §2
Turning to `OCCCCCCCCCCCCCc1ccc[n+](CCCCCCCCCCCCCc2ccc[n+](CCCCCCCCCCCCCc3cccnc3)c2)c1`, the result was Active.
The same measure, in the same setting: with `OCCCCCCCCCCCCCc1ccc[n+](CCCCCCCCCCCCCc2cccnc2)c1` the entry was “Active”.
The same measure, in the same setting: the value for `CCCC[n+]1cccc(CCCCCCCCCCCCCO)c1` was “Active”.
Still for that read-out and setting: the value for `c1cc2c[n+](c1)CCCCCCCCCCCCCc1ccc[n+](c1)CCCCCCCCCCCCCc1ccc[n+](c1)CCCCCCCCCCCCC2` [VISCOSAMINE] was “Active”.

Tested on in another series: not listed separately
The series is described as follows: Selectivity ratio of EC50 for human HEK293 cells to EC50 for bloodstream form of Trypanosoma brucei brucei 427 (BS221). It is filed as ADME, cell-based. To be noted: read-out: Ratio EC50.
`CCCC[n+]1cccc(CCCCCCCCCCCCCO)c1`: the selectivity ratio was 299.

Tested on in the next series: not listed separately
The series is described as follows: Selectivity ratio of EC50 for human HEK293 cells to EC50 for Leishmania mexicana MNYC/BZ/62/M379. It is filed as ADME, cell-based. As to conditions: read-out: Ratio EC50.
In the case of `CCCC[n+]1cccc(CCCCCCCCCCCCCO)c1`, the selectivity ratio amounted to 145.

For another series, the system named is Plasmodium falciparum. The series is described as follows: Antiplasmodial activity against Plasmodium falciparum 3D7 assessed as inhibition of [3H]hypoxanthine incorporation after 18 hrs by liquid scintillation counting. It is filed as functional, organism-based.
Settings: not given
Take `OCCCCCCCCCCCCCc1ccc[n+](CCCCCCCCCCCCCc2ccc[n+](CCCCCCCCCCCCCc3cccnc3)c2)c1`: the EC50 was determined as 68 nM.
Same read-out and setting: with `OCCCCCCCCCCCCCc1ccc[n+](CCCCCCCCCCCCCc2cccnc2)c1` the figure was 140 nM.
Consider `CCCC[n+]1cccc(CCCCCCCCCCCCCO)c1`, for which the concentration giving a half-maximal response (EC50) stood at 510 nM.
Regarding `c1cc2c[n+](c1)CCCCCCCCCCCCCc1ccc[n+](c1)CCCCCCCCCCCCCc1ccc[n+](c1)CCCCCCCCCCCCC2` [VISCOSAMINE], the EC50 stood at 53 nM.

A further series deals with Trypanosoma brucei brucei. The series is described as follows: Antitrypanosomal activity against Trypanosoma brucei brucei 427 at 10 uM after 24 hrs by hemocytometry. The series is classed as functional, organism-based.
Settings: not given
Summed up:
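Reversibility test: bloodstream-form T. brucei cultures seeded at 2 × 10⁴ cells, compound added at t = 0 h. Compound was washed out after 24 h or 48 h, or left in. Growth was monitored over 72 h against drug-free controls.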
For `CCCC[n+]1cccc(CCCCCCCCCCCCCO)c1`, the outcome was Active.

The next series deals with Trypanosoma brucei brucei. The series is described as follows: Antitrypanosomal activity against bloodstream form of Trypanosoma brucei brucei s427 assessed as increase in propidium iodide uptake at 0.3 to 1 uM up to 48 hrs by flow cytometry. The series is classed as functional, organism-based.
Settings: not given
Summed up:
as §1
Turning to `CCCC[n+]1cccc(CCCCCCCCCCCCCO)c1`, the result was inactive.

The next series relates to Trypanosoma brucei brucei. Nature of the series: Antitrypanosomal activity against digitonin permeabilized bloodstream form of Trypanosoma brucei brucei s427 assessed as decrease in 2C/4C DNA content by DAPI staining-based fluorescent microscopy.
Settings: not given
It is filed as functional, organism-based.
Consider `CCCC[n+]1cccc(CCCCCCCCCCCCCO)c1`, for which the result was inactive.

In a further series the test system is Trypanosoma brucei brucei. The series is described as follows: Antitrypanosomal activity against bloodstream form of Trypanosoma brucei brucei 427 (BS221) assessed as increased propidium iodide uptake at 10 to 50 times EC50 after by real-time cell lysis assay. The series is classed as functional, organism-based.
Settings: not given
Summed up: as §2
Turning to `OCCCCCCCCCCCCCc1ccc[n+](CCCCCCCCCCCCCc2ccc[n+](CCCCCCCCCCCCCc3cccnc3)c2)c1`, the outcome was Active.
On to `c1cc2c[n+](c1)CCCCCCCCCCCCCc1ccc[n+](c1)CCCCCCCCCCCCCc1ccc[n+](c1)CCCCCCCCCCCCC2` [VISCOSAMINE], for which the outcome was Active.
